High-throughput results deposited in PubChem by several laboratories.
The list is not random: actives were taken first. Their share in the collection is about 1.7%.
SR-BI uptake up: activators of SR-BI mediated HDL lipid uptake; CHO ldlA[mSR-BI] cells, DiI-HDL uptake fluorescence, 3 h; 100 = double the neutral-control signal; activation, % at 12.5 µM; 0.096% of 320,000 active; AID 504775;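 active = mean replicate activation of at least 60% and every replicate at or above 60%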;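 note: 0% = median plate neutral-control signal and 100% = twice that signal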
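Assay system: LDL receptor-deficient CHO ldlA cells overexpressing murine SR-BI / Medium: BSA-supplemented, HEPES-buffered Ham's F12, pH 7.4 / Probe or stimulus: DiI-labelled HDL at 10 µg/mL final / Timing: compound with DiI-HDL co-incubation, 3 h at 37 °C / Technique: bottom-read cell fluorescence after medium removal, ex 550/em 595 nm / Measure: HDL uptake via cellular fluorescence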
NTR1 agonist: agonists of human neurotensin receptor NTR1; P30989; NTR1-U2OS beta-arrestin-GFP spot imaging, agonist mode; activation, % at 20 µM; 0.17% of 330,000 active;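 active = activation at or above 40% of the spot to cytoplasm intensity ratio, with at least 20 cells analyzed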;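 note: 0% = DMSO without peptide and 100% = 100 nM NTR1 peptide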
Target sequence (P30989 whole entry, looked up): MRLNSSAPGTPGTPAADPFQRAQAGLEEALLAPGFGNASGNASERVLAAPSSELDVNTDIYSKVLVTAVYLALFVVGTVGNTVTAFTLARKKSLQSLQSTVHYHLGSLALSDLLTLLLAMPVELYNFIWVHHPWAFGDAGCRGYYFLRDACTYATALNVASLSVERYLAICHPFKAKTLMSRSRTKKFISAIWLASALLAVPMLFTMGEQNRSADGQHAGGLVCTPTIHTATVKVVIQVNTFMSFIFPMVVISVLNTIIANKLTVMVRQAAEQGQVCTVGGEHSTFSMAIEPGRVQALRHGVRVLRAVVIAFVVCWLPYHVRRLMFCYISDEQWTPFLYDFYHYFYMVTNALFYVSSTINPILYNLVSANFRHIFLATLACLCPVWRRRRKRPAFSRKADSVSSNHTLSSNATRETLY
Vif imaging: inhibitors of HIV Vif; HEK293T cells, Vif self-association by quenched fluorescence, imaging, 24 h; inhibition, % at 7.49 µM; 0.35% of 340,000 active; AID 602346; in the data active = inhibition above about 50%, passing the limit was not always enough
V-ATPase pH: yeast V-ATPase proton transport regulation by pHLuorin; response, % at 10 µM; S. cerevisiae, pHLuorin cytosolic pH fluorescence; 0.37% of 350,000 active; in the data active = response mostly above about 7.3%, no sharp cut-off; inactive = mostly below about 5.4%; note: actives read high
SR-BI DiI inh: mouse SR-BI HDL lipid transfer inhibition. Q61009. ldlA[mSR-BI] CHO cells, DiI-HDL uptake fluorescence, 3 h. inhibition, % at 12.5 µM. 0.96% of 320,000 active;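 active = mean replicate inhibition of at least 70% and a set share of replicates each scoring 70 or more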;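 note: 0% = median of neutral control wells and 100% = median of positive control wells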
CaV13 FRET inh: Primary screen for inhibitors of IQ motif and Ca2+-dependent inactivation inhibitor domain binding in CACNA1D, Förster resonance energy transfer in living cells, … | HEK cells, CFP/YFP FRET ICDI-IQ, plate reader, 10 min; percent FRET-ratio fall versus neutral wells | inhibition, % at 12.3 µM | 0.098% of 340,000 active | AID 743397;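 active = mean replicate inhibition of at least 30% and at least 1% of replicates passing that level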;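 note: 0% = median of the neutral control wells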
NTR1 ag confirm: NTR1 (human) agonism, confirmed | 38% of 480 active | AID 504550 | shares compounds with NTR1 agonist | NTR1-U2OS beta-arrestin-GFP translocation imaging | activation, % at 20 µM;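 active = mean activation at 20 µM of at least 40%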;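 note: 0% = DMSO without peptide and 100% = 100 nM NTR1 peptide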
* marks the source's active call; other numbers are inactive results; nt = no result shown.

SMILES	SR-BI uptake up	NTR1 agonist	Vif imaging	V-ATPase pH	SR-BI DiI inh	CaV13 FRET inh	NTR1 ag confirm
O=C(C1=C(O)C(=O)N(CCCn2ccnc2)C1c1cccc(Br)c1)c1ccco1 (stereo not given)	-7	2	-5	1	7	nt	nt
CC1N=C2c3ccccc3N=C(SCc3cc(=O)n4cc(Cl)ccc4n3)N2C1=O (stereo not given)	-14	52*	nt	5	14	nt	4
CC(C)(C)c1nc(NC(=O)Nc2ccccc2)sc1Br	-46	44*	-16	-2	46	-5	11
CC[C@@H](C(=O)[C@@H](C)[C@@H](O)[C@H](C)CCc1ccc(C)c(O)c1C(=O)O)[C@H]1O[C@](CC)([C@H]2CC[C@](O)(CC)[C@H](C)O2)C[C@@H]1C	-49	53*	-6	1	49	-5	62*
Cc1ccc(S(=O)(=O)Nc2ccc3c4c(cccc24)CC3)c(C)c1	-3	41*	3	-2	3	0	0
CCOC(=O)C1=CCC(c2ccccc2)N(S(C)(=O)=O)C1 (stereo not given)	nt	nt	nt	nt	nt	-4	nt
CCOc1ccc(N(CC(=O)NC2CCCCC2)C(=O)Cn2nnc(-c3ccc(C)o3)n2)cc1	nt	1	-13	-3	nt	-7	nt
COc1ccc(CCn2c(=N)c(C(=O)NC3CCCC3)cc3c(=O)n4cccc(C)c4nc32)cc1	nt	50*	9	5	-29	-3	39
Cc1ccc(CN2C(=O)N/C(=C\c3ccc(-c4ccc(C(=O)O)cc4C)o3)C2=O)cc1	nt	2	6	-1	nt	3	nt
COc1ccccc1/C=C\C=N\n1c(-c2ccc(Cl)cc2)n[nH]c1=S	9	49*	3	-2	-9	-3	9
CCCCOc1ccc2c(c1)C(=O)c1cc(O)ccc1-2	-43	41*	-4	1	43	-6	9
Cc1ccc2[nH]c(C)c(/C=N/Nc3nc4ccccc4s3)c2c1	-122	41*	4	3	122*	-5	37
COc1cc(OC)cc(-c2c(Sc3ccccc3)c3cc(-c4ccc(OC)nc4)ccc3n2C)c1	nt	nt	nt	nt	nt	-5	nt
CCC(C)NC(=O)c1c(N)n(/N=C/c2cccnc2)c2nc3ccccc3nc12 (stereo not given)	-7	41*	0	-7	7	-7	46*
CCOc1cc(C=O)ccc1OCCCN1C(=O)NC(C)(C)C1=O	15	0	-1	4	-15	-6	nt
Oc1ccc(Cl)cc1/C=C/c1ccc2cccc(O)c2n1	-74	46*	-1	-1	74*	-4	17
CCC/C=C/c1ccc(CN2C(CC(C)C)C(=O)N(Cc3cn(Cc4ccco4)nn3)CCS2(=O)=O)cc1 (stereo not given)	nt	nt	-10	1	nt	-4	nt
O=C(/C=C/c1ccccc1)N/C(=C/c1ccccc1)C(=O)N1CCOCC1	19	0	0	5	-19	-6	nt
CCOc1cc(N2CCOCC2)c(OCC)cc1NC(=O)c1nn(CC)c(=O)c2ccccc12	-68	45*	-7	1	68	-6	37
COC(=O)Cc1nnn2c1[C@@H](C)[C@@H](c1ccccc1Br)O[C@@H](C)C2	nt	nt	nt	nt	nt	-4	nt
Cc1ccc(CCS(=O)(=O)c2ccc(C(C)(C)C)cc2)cn1	18	3	-9	-5	-18	-4	nt
CCN1CCN(c2ccc(NC(=O)c3cccc(S(=O)(=O)N4CCCC4)c3)cc2)CC1	22	-1	25	2	-22	-5	nt
CC(C)C(=O)N1CCN(c2ccc(NC(=O)c3ccc4c(c3)OCCO4)cc2Cl)CC1	-69	90*	-8	2	69	-4	85*
CC(C)c1nnc(NC(=O)CCC2CCCCC2)s1	-16	41*	-1	-1	16	-6	33
O=C(N/N=C/c1ccncc1)C12CC3CC(CC(C3)C1)C2	17	2	-1	-1	-17	-6	nt
SMILES	SR-BI uptake up	NTR1 agonist	Vif imaging	V-ATPase pH	SR-BI DiI inh	CaV13 FRET inh	NTR1 ag confirm
CC(OC(=O)CCCOc1ccccc1)C(=O)NC(N)=O (stereo not given)	-18	-2	1	-1	18	-6	nt
Cc1ccc(-n2nnc3c(=O)oc4ccccc4c32)cc1	37	58*	5	-1	-37	-6	20
Cc1noc(C)c1NC(=O)N(C)C[C@H]1OCc2cn(nn2)CCCC(=O)N([C@H](C)CO)C[C@@H]1C	nt	nt	nt	nt	nt	-5	nt
O=C(/C=C\c1ccccc1OC(=O)c1ccccc1F)c1cc2ccccc2o1	24	67*	-18	5	-24	-5	74*
CCOC(=O)C1CCN(C(=O)c2cc(S(=O)(=O)N(C)C)ccc2N2CCCC2)CC1	11	0	1	-1	-11	-5	nt
Cc1cccc(OCc2n(CC(=O)OC3CC(C)CCC3C(C)C)c3ccccc3[n+]2C)c1 (stereo not given)	11	92*	-6	-1	-11	nt	101*
CCOc1cc(N2CCOCC2)c(OCC)cc1NC(=O)CN1C(=O)C2C3C=CC(C3)C2C1=O (stereo not given)	5	2	3	-3	-5	1	nt
C[C@H](NC(=O)c1[nH]cnc1C(=O)Nc1ccc(Cl)cc1)c1ccccc1	7	51*	1	1	-7	-4	20
O=C(CN1CCN(C(=O)CNC(=O)c2ccc(-c3ccccc3)cc2)CC1)Nc1ccccc1Cl	nt	nt	-32	-1	nt	-15	nt
COc1ccccc1-c1cn[nH]c1-c1ccc(OCc2ccc(F)cc2)cc1O	-34	40*	-1	0	34	-5	2
Cc1ccc(NC(=O)c2ccc(F)cc2)cc1S(=O)(=O)N1CCCCCC1	-46	6	-16	-3	46	-3	nt
CC(C)Cn1c(=O)c2sccc2n2c(CCCC(=O)NC3CCN(Cc4ccccc4)CC3)nnc12	29	1	-11	-4	-29	-2	nt
CC(C)(C)c1ccc(C(=O)NNc2cc(N3CCCCC3)nc(N3CCCCC3)n2)cc1	26	0	3	7	-26	-8	nt
CC(=O)OCC1=C(C(=O)OC(C)(C)C)N2C(=O)[C@@H](NC(=O)Cc3ccccc3)[C@H]2SC1	-30	nt	-6	1	30	-8	nt
COc1ccc(C(CCN2CCCCC2)c2c(OC)cc(OC)c3c(-c4ccccc4)cc(=O)oc23)cc1 (stereo not given)	26	42*	-1	0	-26	-5	41*
CCC(C)[C@H](N)C(=O)NC[C@H]1CC[C@H](C(=O)N[C@@H](Cc2ccccc2)C(=O)O)CC1 (stereo not given in full)	9	-1	4	-2	-9	-2	nt
